From ChEMBL document CHEMBL1154697, “Design, synthesis and docking studies of new furobenzopyranones and pyranobenzopyranones as photoreagent towards DNA and as antimicrobial agents” (2010)

Key:
Assay type in all cases: functional
[1] = tested on: Bacillus subtilis; experiment: Antimicrobial activity against Bacillus subtilis pretreated 3 hrs before UV photosensitization measured after overnight reincubation under dark condition by agar plate disc diffusion method
How it was run: (§1)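 B. subtilis 18 h broth culture (0.02 ml) mixed into 10 ml liquefied nutrient agar (beef extract, peptone, K2HPO4, agar). Each dish carries a DMF disc and a xanthotoxin disc (10 mg/ml DMF). Test plates kept dark at 37 °C for 3 h for diffusion, then uncovered and exposed to 365 nm UV for 20 min. A duplicate plate left unirradiated in the incubator overnight. Inhibition zones measured.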

[2] = tested on: Bacillus subtilis; experiment: Antimicrobial activity against 20 mins UV photosensitized Bacillus subtilis measured after overnight reincubation under dark condition by agar plate disc diffusion method; how it was run: as §1
[3] = tested on: Escherichia coli; experiment: Antibacterial activity against Escherichia coli at 50 mg/mL after 48 hrs by agar plate disc diffusion method; settings: read-out: IZ
How it was run: (§2)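 Discs placed on nutrient agar plates (15 ml agar seeded with 0.2 mL of 18 h liquid culture of each organism); plates incubated 37 °C for 48 h, inhibition zone diameter read in mm around each disc. DMF-impregnated discs as solvent control; tetracycline (antibacterial) and amphotericin B (antifungal) references run concurrently.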

[4] = tested on: Staphylococcus aureus; experiment: Antibacterial activity against Staphylococcus aureus at 50 mg/mL after 48 hrs by agar plate disc diffusion method; settings: read-out: IZ; how it was run: as §2
[5] = tested on: Candida albicans; experiment: Antifungal activity against Candida albicans at 50 mg/mL after 48 hrs by agar plate disc diffusion method; settings: read-out: IZ; how it was run: as §2

Row | Structure (SMILES) | inhibition zone (IZ) [1] [millimeter] | inhibition zone (IZ) [2] [millimeter] | zone of inhibition at 50000 µg/mL [3] [mm] | zone of inhibition at 50000 µg/mL [4] [mm] | zone of inhibition at 50000 µg/mL [5] [mm]
1 | Cc1c(C(=O)NNC(=S)NCc2ccccc2)c(=O)oc2ccc3c(-c4ccccc4)cc(=O)oc3c12 | 18 | 22 | 20 | 30 | –
2 | COc1c2occc2c(OC)c2c(C)c(C(=O)NNC(=S)NCc3ccccc3)c(=O)oc12 | 10 | 12 | – | – | –
3 | COc1c2occc2c(OC)c2c(C)c(-c3nnc(S)n3Cc3ccccc3)c(=O)oc12 | – | 11 | – | – | –
4 | Cc1c(-c2nnc(S)n2Cc2ccccc2)c(=O)oc2ccc3c(-c4ccccc4)cc(=O)oc3c12 | – | 12 | – | – | –
5 | COc1c2occc2c(OC)c2c(C)c(C(=O)NN)c(=O)oc12 | 12 | 14 | 18 | – | –
6 | C[C@@H]1[C@H](O)[C@@H](C)/C=C/C=C/C=C/C=C/C=C/C=C/C=C/[C@H](O[C@@H]2O[C@H](C)[C@@H](O)[C@H](N)[C@@H]2O)C[C@@H]2O[C@](O)(C[C@@H](O)C[C@@H](O)[C@H](O)CC[C@@H](O)C[C@@H](O)CC(=O)O[C@H]1C)C[C@H](O)[C@H]2C(=O)O [AMPHOTERICIN B] | – | – | – | – | 30
7 | COc1c2occc2cc2ccc(=O)oc12 [METHOXSALEN] | – | 12 | – | – | –
8 | CN(C)[C@@H]1C(O)=C(C(N)=O)C(=O)[C@@]2(O)C(O)=C3C(=O)c4c(O)cccc4[C@@](C)(O)[C@H]3C[C@@H]12 [TETRACYCLINE] | 30 | – | 34 | 36 | –
